Assay results: publication PMC6437231 (Diabetes Therapy, 2019)
One block for each compound: values may come before it.

Key:
[1] = ref [6], cited from earlier work
[2] = assay type: in vivo, human; details: final two-compartment model
How it was run: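 Plasma semaglutide (LC–MS/MS) from 353 subjects in 9 trials with s.c. and i.v. dosing. Mixed-effects two-compartment model with first-order absorption and elimination; i.v. doses treated as a central bolus. Log-normal inter-individual variability on ka, CL, Q, Vc and Vp; (weight/85 kg) exponent on CL, Q, Vc and Vp; product strength (1, 1.34, 3, 10 mg/mL) on ka. Covariates kept at 10% alpha; CWRES >6 excluded; log-additive residual error.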

[3] = assay type: in vivo, human; details: one-compartment model, 7 multiple-dose trials, s.c.
How it was run: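 Steady-state s.c. plasma data from seven multiple-dose trials, with dose escalation 0.25 > 0.5 > 1.0 mg (one trial to 1.5 mg). One-compartment mixed-effects model parameterised as CL/F, V/F and ka, each with inter-individual variability. […] Log-additive residual error; values with CWRES >6 excluded.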

plasma albumin = details: ref [5]; cited from earlier work
[4] = cited from earlier work
[5] = population PK model; ref [9]; cited from earlier work
[6] = one-compartment model from phase 3a trials
[7] = s.c., trial 7 drug product strength

- Higher CL in subjects with type 2 diabetes compared to healthy subjects ([2]; 95% CI 9–16%): 12%
- T2D effect on ka ([2]; factor, T2D vs normoglycaemia): 0.544
- Injection site effect on F ([2]; factor, thigh vs abdomen): 0.883
- Drug product strength effects on ka, 3 mg [2, 7]: 0.0526
- Drug product strength effects on ka, 10 mg [2, 7]: 0.139
- Bioavailability estimated by the final model ([2]; s.c., 95% CI 0.80–0.90): 85%
- Lower bioavailability when using the thigh compared with the abdomen ([2]; s.c., 95% CI 0.84–0.92): 12%
- Total volume of distribution (Vc + Vp) ([2]; typical subject with T2D, 85 kg): approximately 8 L
- Absorption rate constant (ka) ([3]; 267 subjects): 0.0296 h⁻¹
Compound: CC[C@H](C)[C@H](NC(=O)[C@H](Cc1ccccc1)NC(=O)[C@H](CCC(=O)O)NC(=O)[C@H](CCCCNC(=O)COCCOCCNC(=O)COCCOCCNC(=O)CC[C@H](NC(=O)CCCCCCCCCCCCCCCCC(=O)O)C(=O)O)NC(=O)[C@H](C)NC(=O)[C@H](C)NC(=O)[C@H](CCC(N)=O)NC(=O)CNC(=O)[C@H](CCC(=O)O)NC(=O)[C@H](CC(C)C)NC(=O)[C@H](Cc1ccc(O)cc1)NC(=O)[C@H](CO)NC(=O)[C@H](CO)NC(=O)[C@@H](NC(=O)[C@H](CC(=O)O)NC(=O)[C@H](CO)NC(=O)[C@@H](NC(=O)[C@H](Cc1ccccc1)NC(=O)[C@@H](NC(=O)CNC(=O)[C@H](CCC(=O)O)NC(=O)C(C)(C)NC(=O)[C@@H](N)Cc1cnc[nH]1)[C@@H](C)O)[C@@H](C)O)C(C)C)C(=O)N[C@@H](C)C(=O)N[C@@H](Cc1c[nH]c2ccccc12)C(=O)N[C@@H](CC(C)C)C(=O)N[C@H](C(=O)N[C@@H](CCCNC(=N)N)C(=O)NCC(=O)N[C@@H](CCCNC(=N)N)C(=O)NCC(=O)O)C(C)C [semaglutide]
- CL/F for subject with T2D and body weight of 85 kg [1, 6]: 0.0478 L/h
- Total volume/F (V/F) [1, 6]: 12.2 L
- Inter-individual variability in clearance ([1]; phase 3 analysis, CV): 12.9%
- Central volume (Vc) ([2]; 9 trials, body weight 85 kg): 3.59 L
- Peripheral volume (Vp) ([2]; 9 trials, body weight 85 kg): 4.10 L
- Body weight effect on Vc and Vp ([2]; exponent of (weight/85 kg)): 0.923
- Apparent clearance (CL/F), healthy volunteer with body weight of 85 kg [3]: 0.0415 L/h
- Bound to plasma albumin (plasma albumin): more than 99%

Compound: liraglutide
- Elimination compared with semaglutide ([4]; population PK model, ref [10]): much faster elimination
- Bioavailability after administration in the thigh versus the abdomen ([4]; ref [16]): slightly lower

Compound: dulaglutide
- Greater CL compared to semaglutide [5]: approximately 50%
- Interindividual variability, coefficient of variation (CV) for CL [5]: 40.5%
- Lower volume of distribution compared to semaglutide [5]: 20%
- Slower absorption compared to semaglutide [5]: approximately threefold
